According to ChEMBL document CHEMBL1123615, “1,3-Dialkyl-4-(iminoarylmethyl)-1H-pyrazol-5-ols. A series of novel potential antipsychotic agents” (J Med Chem, 1987):

How the values were obtained:
Mus musculus [1] = assay: Inhibition of ataxia in mice by intraperitoneal administration.; type: functional; conditions: ip
Outline: (§1)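 Mice scored for inhibition of spontaneous locomotor activity and for ataxia (impaired motor coordination). Nine mice per dose; ED50 derived from at least three doses.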

Mus musculus [2] = assay: Inhibition of locomotor activity (LMA) and motor coordination in mice by intraperitoneal administration.; type: functional; conditions: ip; outline: as §1
D(2) dopamine receptor = D(2) dopamine receptor (Rattus norvegicus, UniProt P61169); assay: In vitro binding affinity against Dopamine receptor D2 by displacement of [3H]haloperidol from rat striatal membranes.; type: cell membranes, Membrane
D(2) dopamine receptor, sequence (P61169 whole entry): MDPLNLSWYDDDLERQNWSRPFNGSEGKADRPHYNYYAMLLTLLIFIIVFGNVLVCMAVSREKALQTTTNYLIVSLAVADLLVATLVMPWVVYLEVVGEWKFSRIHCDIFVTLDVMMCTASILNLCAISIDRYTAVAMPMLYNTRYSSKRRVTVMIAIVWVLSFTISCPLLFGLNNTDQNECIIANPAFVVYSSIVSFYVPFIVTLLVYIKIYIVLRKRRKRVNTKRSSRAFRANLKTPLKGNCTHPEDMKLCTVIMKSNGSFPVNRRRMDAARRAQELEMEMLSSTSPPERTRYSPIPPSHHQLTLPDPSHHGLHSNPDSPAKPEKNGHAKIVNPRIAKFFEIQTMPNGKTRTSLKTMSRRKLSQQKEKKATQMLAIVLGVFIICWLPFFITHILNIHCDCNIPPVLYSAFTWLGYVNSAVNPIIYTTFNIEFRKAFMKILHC

[3] = target: alpha-1 adrenergic receptor (Rattus norvegicus); assay: Affinity for displacement of [3H]WB-4101 labeled alpha-1 adrenergic receptor
[4] = Inhibition of sidman avoidance in squirrel monkeys, activity expressed as ED50 mg/kg per orally.; type: functional; conditions: po
Outline: (§2)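 Sidman avoidance in rats or squirrel monkeys with oral dosing; ED50 given in mg/kg.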

D(1A) dopamine receptor = D(1A) dopamine receptor (Rattus norvegicus, UniProt P18901); assay: Affinity for displacement of [3H]SCH-23390 labeled Dopamine receptor D1
D(1A) dopamine receptor, sequence (P18901 whole entry): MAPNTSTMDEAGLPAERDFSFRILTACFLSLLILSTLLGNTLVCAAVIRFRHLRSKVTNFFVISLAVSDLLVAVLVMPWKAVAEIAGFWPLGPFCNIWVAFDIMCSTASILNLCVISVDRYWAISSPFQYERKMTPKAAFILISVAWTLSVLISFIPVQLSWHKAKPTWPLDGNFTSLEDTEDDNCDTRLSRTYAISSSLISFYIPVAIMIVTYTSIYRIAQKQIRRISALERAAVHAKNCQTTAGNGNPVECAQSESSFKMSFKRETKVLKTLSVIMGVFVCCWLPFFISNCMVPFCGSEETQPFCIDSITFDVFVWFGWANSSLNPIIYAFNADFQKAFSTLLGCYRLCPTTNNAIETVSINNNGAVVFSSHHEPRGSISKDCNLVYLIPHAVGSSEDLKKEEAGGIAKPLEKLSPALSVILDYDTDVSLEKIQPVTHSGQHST
Outline: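 [3H]SCH23390 binding (D1 label), run by a method from earlier work. IC50 obtained by non-linear regression over four or five concentrations. Reference standard SCH23390 included.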

Rattus norvegicus [5] = assay: Effect on serum prolactin level, activity expressed as percent control at 23.7 and 27.0 mg/kg per orally.; type: functional
Outline: (§3)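 Rats dosed orally and killed 1 h after administration; serum prolactin measured. Values are means from groups of five animals, expressed as % of vehicle control.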

Rattus norvegicus [6] = assay: Inhibition of sidman avoidance in rats, activity expressed as ED50 mg/kg per orally.; type: functional; conditions: po; outline: as §2
Rattus norvegicus [7] = assay: Inhibition of self-stimulation in rats, activity expressed as ED50 mg/kg per orally.; type: functional; conditions: po
Outline: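 Oral dosing in rats; suppression of high baseline self-stimulation measured; ED50 given in mg/kg.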

[8] = Extrapyramidal syndrome(EPS) signs in cebus monkeys, activity expressed as MED mg/kg per orally.; type: functional; conditions: po; read-out: MED
Outline: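 Cebus monkeys previously sensitized to haloperidol, observed for dystonic signs after oral dosing. Minimal effective dose determined in at least three animals.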

[9] = target: alpha-2 adrenergic receptor (Rattus norvegicus); assay: Affinity for displacement of [3H]clonidine labeled alpha-2 adrenergic receptor
Rattus norvegicus [10] = assay: Effect on serum prolactin level, activity expressed as percent control at 23.7 mg/kg per orally.; type: functional; conditions: in the assay text read “27.0 mg/kg” for “23.7 mg/kg”; outline: as §3
Rattus norvegicus [11] = assay: Effect on serum prolactin level, activity expressed as percent control at 27.0 mg/kg per orally.; type: functional; outline: as §3

SMILES: Cc1[nH]n(C)c(=O)c1C(=N)c1cccc(Br)c1
- ED50 (Mus musculus [1]): > 30 mg/kg
- ED50 (Mus musculus [2]): 20.5 mg/kg
- IC50 (D(2) dopamine receptor): > 10 µM

SMILES: CCCn1[nH]c(C)c(C(=N)c2cccc(Cl)c2)c1=O
- ED50 (Mus musculus [1]): > 30 mg/kg
- ED50 (Mus musculus [2]): 21.5 mg/kg
- IC50 (D(2) dopamine receptor): > 10 µM

SMILES: Cc1[nH]n(C)c(=O)c1C(=N)c1cccc(F)c1
- ED50 (Mus musculus [1]): 63.6 mg/kg
- ED50 (Mus musculus [2]): 35.6 mg/kg
- IC50 (D(2) dopamine receptor): > 10 µM

SMILES: CN1CCN(C2=Nc3cc(Cl)ccc3Nc3ccccc32)CC1 [CLOZAPINE]
- ED50 (Mus musculus [1]): 10 mg/kg

SMILES: C/N=C(/c1cccc(Cl)c1)c1c(C)[nH]n(C)c1=O
- ED50 (Mus musculus [1]): 73.1 mg/kg
- ED50 (Mus musculus [2]): 50.5 mg/kg

SMILES: Cc1[nH]n(C)c(=O)c1C(=N)c1cccc(Cl)c1
- ED50 (Mus musculus [1]): > 100 mg/kg
- IC50 [3]: > 10 µM
- ED50 [4]: 16.3 mg/kg
- ED50 (Mus musculus [2]): 15.2 mg/kg
- IC50 (D(1A) dopamine receptor): > 10 µM
- Control (Rattus norvegicus [5]): -25%
- ED50 (Rattus norvegicus [6]): 17 mg/kg
- ED50 (Rattus norvegicus [7]): 23.7 mg/kg
- minimal effective dose [8]: > 100 mg/kg
- IC50 (D(2) dopamine receptor): > 10 µM
- IC50 [9]: > 10 µM

SMILES: Cc1[nH]n(C)c(=O)c1C(=N)c1ccco1
- ED50 (Mus musculus [1]): > 100 mg/kg
- ED50 (Mus musculus [2]): 33.6 mg/kg

SMILES: CCCn1[nH]c(C)c(C(=N)c2ccccc2)c1=O
- ED50 (Mus musculus [1]): 25.2 mg/kg
- ED50 (Mus musculus [2]): 11.6 mg/kg

SMILES: CC(=O)/N=C(\c1cccc(Cl)c1)c1c(C)[nH]n(C)c1=O
- ED50 (Mus musculus [1]): > 100 mg/kg
- ED50 (Mus musculus [2]): 25.1 mg/kg
- IC50 (D(2) dopamine receptor): > 1 µM

SMILES: CCn1[nH]c(C)c(C(=N)c2ccccc2)c1=O
- ED50 (Mus musculus [1]): 21.5 mg/kg
- ED50 (Mus musculus [2]): 11.8 mg/kg
- IC50 (D(2) dopamine receptor): > 10 µM

SMILES: Cc1[nH]n(C)c(=O)c1/C(=N/C(=O)C(Cl)Cl)c1cccc(Cl)c1
- ED50 (Mus musculus [1]): > 100 mg/kg
- ED50 (Mus musculus [2]): 35.5 mg/kg
- IC50 (D(2) dopamine receptor): > 1 µM

SMILES: Cc1[nH]n(C)c(=O)c1C(=N)c1ccc(C(F)(F)F)cc1
- ED50 (Mus musculus [1]): > 30 mg/kg
- ED50 (Mus musculus [2]): 31.4 mg/kg
- IC50 (D(2) dopamine receptor): > 10 µM

SMILES: Cc1[nH]n(C)c(=O)c1C(=N)c1cccc([N+](=O)[O-])c1
- ED50 (Mus musculus [1]): > 100 mg/kg
- ED50 (Mus musculus [2]): 38.8 mg/kg

SMILES: Cc1[nH]n(C)c(=O)c1C(=N)c1cc(Cl)cc(Cl)c1
- ED50 (Mus musculus [1]): > 100 mg/kg
- ED50 (Mus musculus [2]): 34.9 mg/kg

SMILES: Cc1[nH]n(C)c(=O)c1C(=N)c1ccccc1
- ED50 (Mus musculus [1]): 30.2 mg/kg
- ED50 (Mus musculus [2]): 13.9 mg/kg
- IC50 (D(2) dopamine receptor): > 10 µM

SMILES: Cc1ccc(C(=N)c2c(C)[nH]n(C)c2=O)cc1
- ED50 (Mus musculus [1]): > 100 mg/kg
- ED50 (Mus musculus [2]): > 100 mg/kg

SMILES: CCc1[nH]n(C)c(=O)c1C(=N)c1cccc(Cl)c1
- ED50 (Mus musculus [1]): 47.6 mg/kg
- ED50 (Mus musculus [2]): 60.6 mg/kg

SMILES: Cc1[nH]n(C(C)C)c(=O)c1C(=N)c1cccc(Cl)c1
- ED50 (Mus musculus [1]): > 30 mg/kg
- ED50 (Mus musculus [2]): 25 mg/kg
- IC50 (D(2) dopamine receptor): > 10 µM

SMILES: COc1ccccc1C(=N)c1c(C)[nH]n(C)c1=O
- ED50 (Mus musculus [1]): 87.9 mg/kg
- ED50 (Mus musculus [2]): 46.6 mg/kg

SMILES: Cc1[nH]n(C)c(=O)c1C(=N)c1ccc(F)cc1
- ED50 (Mus musculus [1]): > 30 mg/kg
- ED50 (Mus musculus [2]): 15 mg/kg
- IC50 (D(2) dopamine receptor): > 10 µM

SMILES: CCCCn1[nH]c(C)c(C(=N)c2ccccc2)c1=O
- ED50 (Mus musculus [1]): > 100 mg/kg
- ED50 (Mus musculus [2]): 48.7 mg/kg

SMILES: CSc1ccc2c(c1)N(CCC1CCCCN1C)c1ccccc1S2 (stereo not given) [THIORIDAZINE]
- ED50 (Mus musculus [1]): > 100 mg/kg
- Control (Rattus norvegicus [10]): 918%
- ED50 [4]: 4 mg/kg
- Control (Rattus norvegicus [11]): 918%
- ED50 (Mus musculus [2]): 2.9 mg/kg
- ED50 (Rattus norvegicus [6]): 14.4 mg/kg
- ED50 (Rattus norvegicus [7]): 28.3 mg/kg
- minimal effective dose [8]: 2.5 mg/kg

SMILES: Cc1[nH]n(C)c(=O)c1C(=N)c1ccc(N)cc1
- ED50 (Mus musculus [1]): > 100 mg/kg
- ED50 (Mus musculus [2]): > 100 mg/kg

SMILES: Cc1[nH]n(C)c(=O)c1C(=N)c1cccc(C(F)(F)F)c1
- ED50 (Mus musculus [1]): > 30 mg/kg
- ED50 (Mus musculus [2]): > 30 mg/kg

SMILES: Cc1[nH]n(C)c(=O)c1C(=N)c1ccc(Cl)cc1
- ED50 (Mus musculus [1]): > 56 mg/kg
- ED50 (Mus musculus [2]): 18.9 mg/kg

SMILES: CCn1[nH]c(C)c(C(=N)c2cccc(Cl)c2)c1=O
- ED50 (Mus musculus [1]): 45.3 mg/kg
- ED50 (Mus musculus [2]): 16 mg/kg
- IC50 (D(2) dopamine receptor): > 10 µM

SMILES: Cc1[nH]n(C)c(=O)c1C(=N)c1ccc2ccccc2c1
- ED50 (Mus musculus [1]): > 100 mg/kg
- ED50 (Mus musculus [2]): 65.6 mg/kg

SMILES: Cc1[nH]n(C)c(=O)c1C(=N)c1cccs1
- ED50 (Mus musculus [1]): > 90 mg/kg
- ED50 (Mus musculus [2]): 40.5 mg/kg

SMILES: Cc1[nH]n(C)c(=O)c1C(=N)c1ccccc1Cl
- ED50 (Mus musculus [1]): 50.8 mg/kg
- ED50 (Mus musculus [2]): 31.1 mg/kg

SMILES: Cc1[nH]n(C)c(=O)c1C(=N)c1ccc([N+](=O)[O-])cc1
- ED50 (Mus musculus [1]): > 90 mg/kg
- ED50 (Mus musculus [2]): > 90 mg/kg

SMILES: CCCCn1[nH]c(C)c(C(=N)c2cccc(Cl)c2)c1=O
- ED50 (Mus musculus [1]): 62.5 mg/kg
- ED50 (Mus musculus [2]): 88.3 mg/kg

SMILES: Cn1[nH]cc(C(=N)c2cccc(Cl)c2)c1=O
- ED50 (Mus musculus [1]): > 100 mg/kg
- ED50 (Mus musculus [2]): 47.8 mg/kg

SMILES: Cn1[nH]cc(C(=N)c2ccccc2)c1=O
- ED50 (Mus musculus [1]): > 100 mg/kg
- ED50 (Mus musculus [2]): 49.1 mg/kg

SMILES: Cc1[nH]n(C)c(=O)c1/C(=N/C(=O)C(F)(F)F)c1cccc(Cl)c1
- ED50 (Mus musculus [1]): > 100 mg/kg
- ED50 (Mus musculus [2]): 17.9 mg/kg
- IC50 (D(2) dopamine receptor): > 10 µM

SMILES: COc1ccc(C(=N)c2c(C)[nH]n(C)c2=O)cc1
- ED50 (Mus musculus [1]): > 100 mg/kg
- ED50 (Mus musculus [2]): > 100 mg/kg

SMILES: Cc1[nH]n(C)c(=O)c1C(=N)c1ccc(Cl)c(Cl)c1
- ED50 (Mus musculus [1]): > 30 mg/kg
- ED50 (Mus musculus [2]): 26.4 mg/kg

SMILES: Cc1cccc(C(=N)c2c(C)[nH]n(C)c2=O)c1
- ED50 (Mus musculus [1]): 79.3 mg/kg
- ED50 (Mus musculus [2]): 33.1 mg/kg
